In data set [1] the target is Dual specificity mitogen-activated protein kinase kinase 2 (Homo sapiens) (UniProt P36507). Put plainly: Inhibition of wild-type human full length MEK2 (M1 to V400 residues) expressed in mammalian expression system assessed as residual activity at 100 nM by Kinomescan method relative to control. Put shortly:
(§1)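 Kinase panel of 468 kinases, scored as residual activity at 100 nM or 500 nM test compound.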

Data set [2] concerns the target T1, Tyrosine-protein kinase ABL1 (Homo sapiens, UniProt P00519). Put plainly: Inhibition of wild-type human phosphorylated ABL1 (S229 to K512 residues) expressed in mammalian expression system assessed as residual activity at 100 nM by Kinomescan method relative to control. Put shortly: as §1
The target in data set [3] is T2, Dual specificity tyrosine-phosphorylation-regulated kinase 1A (Homo sapiens, UniProt Q13627). As to the kind of experiment: Binding affinity to wild-type human partial length DYRK1A (H129 to S509 residues) expressed in mammalian expression system by Kinomescan method. Put shortly: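 Kd measured in a KdELECT binding assay using an 11-point, 3-fold dilution series with three DMSO control points.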

Data set [4] has as its target T3, Aurora kinase A (Homo sapiens) (UniProt O14965).
T3 sequence (whole entry): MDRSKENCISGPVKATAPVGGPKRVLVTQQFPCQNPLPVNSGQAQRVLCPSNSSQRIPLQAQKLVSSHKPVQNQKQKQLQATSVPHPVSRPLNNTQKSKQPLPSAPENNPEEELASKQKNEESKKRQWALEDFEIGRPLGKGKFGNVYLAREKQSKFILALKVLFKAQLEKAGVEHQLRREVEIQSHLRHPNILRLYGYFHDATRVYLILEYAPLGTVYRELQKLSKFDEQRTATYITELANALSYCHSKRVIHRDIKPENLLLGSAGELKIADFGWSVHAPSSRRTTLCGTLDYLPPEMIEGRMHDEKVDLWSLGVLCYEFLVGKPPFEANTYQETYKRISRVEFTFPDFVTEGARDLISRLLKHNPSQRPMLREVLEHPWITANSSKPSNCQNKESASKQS
As to the kind of experiment: Inhibition of wild-type human partial length AURKA (E122 to K401 residues) expressed in mammalian expression system assessed as residual activity at 100 nM by Kinomescan method relative to control. Put shortly: as §1

The target in data set [5] is T2, Dual specificity tyrosine-phosphorylation-regulated kinase 1A. As to the kind of experiment: Inhibition of DYRK1A in human pancreatic islets assessed as induction of pancreatic beta-cells replication measured after 48 hrs by Hoechst 33342 staining based analysis. An outline of the steps: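 Human islets (85-95% purity) rested 12 h in low-glucose DMEM with 10% FBS and 20 nM exendin-4. Dispersed to single cells and plated on 804G-conditioned-matrix 384-well plates for 48 h. Treated 48 h, then fixed with 4% PFA. Stained with anti-insulin, anti-Ki-67 and 4 μM Hoechst 33342; Ki67+Insulin+/Insulin+ scored by high-content imaging against per-plate cutoffs.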

Data set [6] in a line: Cytotoxicity against mouse R7T1 cells assessed as reduction in cell viability measured after 48 hrs by Hoechst 33342 staining based analysis. Put shortly:
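Mouse R7T1 β-cells cultured in high-glucose DMEM with 10% FBS, doxycycline and pyruvate, plated at 25,000 cells/well. Treated in quadruplicate 6 h later (0.169–10,000 nM) for 48 h. Cells fixed in paraformaldehyde and stained with 4 μM Hoechst 33342; nuclei counted by high-content imaging.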

In data set [7] the target is T1, Tyrosine-protein kinase ABL1. Put plainly: Inhibition of wild-type human non-phosphorylated ABL1 (S229 to K512 residues) expressed in mammalian expression system assessed as residual activity at 100 nM by Kinomescan method relative to control. An outline of the steps: as §1
Data set [8] deals with T4, Aurora kinase B (Homo sapiens, UniProt Q96GD4). As to the kind of experiment: Inhibition of wild-type human partial length AURKB (D25 to A303 residues) expressed in mammalian expression system assessed as residual activity at 100 nM by Kinomescan method relative to control. An outline of the steps: as §1
In data set [9] the test system is HEK-293T. Put plainly: Cytotoxicity against human HEK293T cells transfected with DYRK1A co-tranfected with Renilla plasmid, pGL3-NFAT and NFATc1 assessed as reduction in luciferase activity by measuring cell number. It is filed as cell-based. The following applies: hek-293t. An outline of the steps:
(§2)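 HEK293T cells transfected with PEI using DYRK1A, Renilla plasmid, IL-2-based pGL3-NFAT firefly reporter and NFATc1. Next day the same transfected population was split into 96-well plates; 6 h later cells were treated for 48 h (11-point dose curve, n = 4), then lysed. EC50 from firefly/Renilla ratio, 4-parameter agonist fit. CC50 from loss of constitutive Renilla signal, 4-parameter inhibitor fit.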

Data set [10] addresses T2, Dual specificity tyrosine-phosphorylation-regulated kinase 1A. Put plainly: Inhibition of human DYRK1A transfected in HEK293T cells co-transfected with Renilla plasmid, pGL3-NFAT and NFATc1 assessed as derepression of NFAT-dependent luciferase activity measured after 48 hrs by luciferase assay. The data set is classed as cell-based, HEK-293T. An outline of the steps:
as §2

Data set [11] concerns the target Dual specificity mitogen-activated protein kinase kinase 1 (Homo sapiens) (UniProt Q02750). Put plainly: Inhibition of wild-type human full length MEK1 (M1 to V393 residues) expressed in mammalian expression system assessed as residual activity at 100 nM by Kinomescan method relative to control. An outline of the steps:
as §1

Data set [12] addresses T2, Dual specificity tyrosine-phosphorylation-regulated kinase 1A. As to the kind of experiment: Inhibition of wild-type human partial length DYRK1A (H129 to S509 residues) expressed in mammalian expression system assessed as residual activity at 100 nM by Kinomescan method relative to control. An outline of the steps:
as §1

For data set [13], the target named is T5, AURKB (Aurora kinase B) (Homo sapiens, UniProt Q96GD4). As to the kind of experiment: Inhibition of AURKB in human HEK293T cells assessed as reduction in cell viability at 10 uM measured after 48 hrs relative to control. The data set is classed as cell-based, HEK-293T. Put shortly: (§3)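 HEK293T cells treated 48 h with the compound alone or combined with a second kinase inhibitor at the stated level, then fixed, stained and counted. Cell number expressed as a percentage of untreated wells; n = 4-16.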

Data set [14] concerns the target T5, AURKB (Aurora kinase B). Put plainly: Inhibition of AURKB in human HEK293T cells assessed as reduction in cell viability at 3 uM measured after 48 hrs relative to control. The data set is classed as cell-based, HEK-293T. An outline of the steps:
as §3

Data set [15] addresses T4, Aurora kinase B. As to the kind of experiment: Inhibition of AURKB in human HEK293T cells assessed as reduction in cell viability at 10 uM measured after 48 hrs. It is filed as cell-based. The settings on record: hek-293t. Put shortly: as §3

Structures are written as SMILES.

Consider four compounds from ChEMBL document CHEMBL4609986 (Bioorg Med Chem, 2020).

T1 sequence (P00519 whole entry, the tested form may be a part): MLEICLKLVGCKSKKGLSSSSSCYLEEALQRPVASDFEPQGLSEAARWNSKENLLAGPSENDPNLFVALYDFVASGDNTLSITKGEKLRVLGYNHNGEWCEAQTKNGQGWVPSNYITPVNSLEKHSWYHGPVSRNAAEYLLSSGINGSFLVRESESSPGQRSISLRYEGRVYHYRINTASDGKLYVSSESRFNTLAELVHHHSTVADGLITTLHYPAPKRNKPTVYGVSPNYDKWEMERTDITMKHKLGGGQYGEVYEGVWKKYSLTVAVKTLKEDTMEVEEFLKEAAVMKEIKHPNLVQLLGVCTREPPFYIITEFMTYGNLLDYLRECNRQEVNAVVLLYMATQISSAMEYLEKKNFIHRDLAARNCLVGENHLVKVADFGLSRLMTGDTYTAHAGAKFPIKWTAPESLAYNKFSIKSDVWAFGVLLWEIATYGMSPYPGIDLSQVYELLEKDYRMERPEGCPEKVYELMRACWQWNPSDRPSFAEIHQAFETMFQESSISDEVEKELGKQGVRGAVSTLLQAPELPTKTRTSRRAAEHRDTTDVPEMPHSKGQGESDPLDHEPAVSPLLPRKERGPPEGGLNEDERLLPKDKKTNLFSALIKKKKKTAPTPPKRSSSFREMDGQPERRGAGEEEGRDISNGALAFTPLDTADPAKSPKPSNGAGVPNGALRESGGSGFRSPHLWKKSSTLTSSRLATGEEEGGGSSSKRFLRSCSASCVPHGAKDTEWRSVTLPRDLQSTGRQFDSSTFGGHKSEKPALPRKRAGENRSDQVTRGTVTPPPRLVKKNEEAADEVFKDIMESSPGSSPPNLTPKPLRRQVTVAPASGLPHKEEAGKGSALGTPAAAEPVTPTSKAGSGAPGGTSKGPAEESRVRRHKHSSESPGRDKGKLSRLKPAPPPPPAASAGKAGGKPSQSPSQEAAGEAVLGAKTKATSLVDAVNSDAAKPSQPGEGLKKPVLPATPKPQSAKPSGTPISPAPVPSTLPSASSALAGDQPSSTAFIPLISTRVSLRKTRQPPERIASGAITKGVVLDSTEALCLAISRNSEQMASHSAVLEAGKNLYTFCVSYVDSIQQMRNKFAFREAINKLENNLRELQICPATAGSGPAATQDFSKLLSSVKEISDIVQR
T4 sequence (Q96GD4 whole entry, the tested form may be a part): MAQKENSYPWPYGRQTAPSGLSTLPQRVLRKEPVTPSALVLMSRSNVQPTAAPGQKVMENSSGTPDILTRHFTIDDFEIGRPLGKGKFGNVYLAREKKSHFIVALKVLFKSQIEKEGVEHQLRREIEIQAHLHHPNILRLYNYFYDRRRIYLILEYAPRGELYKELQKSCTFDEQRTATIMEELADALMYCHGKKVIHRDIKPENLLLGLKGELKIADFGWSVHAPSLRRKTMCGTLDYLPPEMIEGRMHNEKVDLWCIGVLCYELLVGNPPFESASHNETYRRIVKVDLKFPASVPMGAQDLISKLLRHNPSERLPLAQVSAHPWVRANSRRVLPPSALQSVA
T5 sequence (Q96GD4 whole entry): as the sequence (Q96GD4 whole entry, the tested form may be a part) above
Dual specificity mitogen-activated protein kinase kinase 1 (Homo sapiens), sequence (Q02750 whole entry, the tested form may be a part): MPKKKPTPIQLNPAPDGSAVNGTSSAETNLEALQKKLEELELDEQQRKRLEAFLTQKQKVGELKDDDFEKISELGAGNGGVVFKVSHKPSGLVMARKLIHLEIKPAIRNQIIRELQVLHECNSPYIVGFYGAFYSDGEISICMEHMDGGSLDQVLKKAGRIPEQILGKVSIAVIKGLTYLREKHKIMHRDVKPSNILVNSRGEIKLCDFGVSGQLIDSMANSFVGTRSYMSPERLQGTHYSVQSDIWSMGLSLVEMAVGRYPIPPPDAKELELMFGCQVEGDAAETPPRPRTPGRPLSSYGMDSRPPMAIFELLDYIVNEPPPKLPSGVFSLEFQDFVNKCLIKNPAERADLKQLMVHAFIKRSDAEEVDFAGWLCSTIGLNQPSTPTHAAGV
Dual specificity mitogen-activated protein kinase kinase 2 (Homo sapiens), sequence (P36507 whole entry, the tested form may be a part): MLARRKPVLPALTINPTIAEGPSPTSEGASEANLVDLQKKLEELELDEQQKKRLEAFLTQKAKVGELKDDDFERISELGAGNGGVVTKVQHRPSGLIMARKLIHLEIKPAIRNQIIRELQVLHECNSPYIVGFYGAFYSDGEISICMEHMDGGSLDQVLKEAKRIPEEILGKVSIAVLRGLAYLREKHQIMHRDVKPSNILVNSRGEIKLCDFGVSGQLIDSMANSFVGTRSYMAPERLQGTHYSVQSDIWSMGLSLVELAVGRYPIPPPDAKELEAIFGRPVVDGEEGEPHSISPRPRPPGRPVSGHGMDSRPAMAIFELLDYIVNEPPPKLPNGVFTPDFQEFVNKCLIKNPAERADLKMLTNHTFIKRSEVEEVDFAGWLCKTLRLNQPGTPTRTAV

With `CC(=O)c1cnc2ccc(-c3cc(Cl)c(O)c(Cl)c3)nc2c1N[C@H]1CC[C@H](CN(C)C)CC1`, the Activity worked out at 1.7% in data set [1]; 0% in data set [2]; 6.6% in data set [4]; 0% in data set [7]; 0.65% in data set [8]; 1.7% in data set [11]. For the same compound, the Activity in [12] is 0%. In [3], this compound returned a Kd of 0.12 nM. For the same compound, the MEC in [5] stood at 5 nM. For the same compound, the CC50 in [6] came out at 20 nM; in data set [9] it was 64 nM. In addition, the EC50 in [10] was found to be 5 nM.

On to `O=C(NC[C@H](O)CO)c1ccncc1Nc1ccc(I)cc1F` [PIMASERTIB], for which the inhibition at 48 h, 10 µM in data set [13] was 10%.

As for `O=C(O)[C@]1(Cc2cccc(Nc3nccs3)n2)CC[C@@H](Oc2cccc(Cl)c2F)CC1` [MK-5108], the inhibition at 48 h, 3 µM in data set [14] was 24%.

Consider `Cn1c(=O)c(F)c(Nc2ccc(I)cc2F)c2c(=O)n(C[C@@H](O)CO)cnc21` [TAK-733], for which the “inhibition (INH)” value in data set [15] is on record as “Not Active”.

For orientation: Kd means the equilibrium constant for the complex coming apart. A low value points to tighter binding. As usually defined, the CC50 is the concentration that lowers cell viability or growth by half. The term EC50 denotes the concentration that produces a half-maximal response. The term inhibition denotes how much of the control response was suppressed.
